# Shown are actives, neighbours in structure and some others; about 2.6% of the full set was active somewhere.
# Exocytosis inh: blocks lytic granule exocytosis; TALL-104 LAMP-1 surface exposure, flow cytometry; cells stimulated with thapsigargin and PMA; inhibition, % at 10 µM; 0.66% of 360,000 active;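 active = inhibition above about 55%, limit read from the data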
# MC4R ag barr: activates human MC4R beta-arrestin recruitment; P32245; U2OS MC4R beta-arrestin complementation, luminescence; percent of melanotan II response, DMSO zero; activation, % at 8.9 µM; 0.98% of 360,000 active; AID 540308;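 active = activation above a per-plate cutoff, the mean activation of sample wells on that plate plus 3 SD, cut at about 8% in these data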
# Target sequence (P32245 whole entry, looked up): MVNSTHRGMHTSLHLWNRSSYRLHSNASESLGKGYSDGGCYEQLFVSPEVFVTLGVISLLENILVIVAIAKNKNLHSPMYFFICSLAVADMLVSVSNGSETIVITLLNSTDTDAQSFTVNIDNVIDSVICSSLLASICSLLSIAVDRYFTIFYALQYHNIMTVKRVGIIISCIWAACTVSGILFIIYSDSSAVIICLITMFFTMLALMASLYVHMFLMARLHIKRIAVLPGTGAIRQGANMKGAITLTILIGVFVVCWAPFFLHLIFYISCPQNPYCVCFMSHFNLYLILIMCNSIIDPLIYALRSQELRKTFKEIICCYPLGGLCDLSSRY
# T cell HTS: T cell immune modulators affecting CD8 T cell-vesicle binding | 0.068% of 330,000 active | AID 2052 | response (vesicle binding), % at 7 µM | 2C CD8+ T cell-vesicle binding, flow cytometry; active compounds read low;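 active = response, share of CD8 T cells binding vesicles, and their 90th percentile fluorescence all below set limits, cut at about 80% in these data, passing the limit was not always enough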;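 note: values below 100% mean blocked vesicle binding to the CD8+ T cells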
#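 Material: 2C TCR transgenic mouse naive CD8+ T cells, MACS-purified. Also added: QL9-charged Drosophila Ld/ICAM-1/B7-1 vesicles. Timing: binding 1.5 h at 37 °C. Measured by: high-throughput flow cytometry with anti-B7-1 and anti-CD8 staining. Read-out: percent CD8+ FL2 mean versus row control. Controls: Unloaded micro-vesicles (low), QL9 vesicles with 0.7% DMSO (high).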
# EP2 antag: EP2 receptor (human) inhibition. P43116. C6 glioma cells expressing human EP2, cAMP TR-FRET; cells stimulated with saturating PGE2. inhibition, % at 25 µM. 0.52% of 260,000 active. AID 1422;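 active = percent inhibition above 40 after rounding to a whole number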;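 note: rat C6 glioma host cells with rolipram phosphodiesterase inhibitor present; the protocol text gives 20 µM as final concentration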
# EP2 modulator: modulators of human EP2 prostaglandin E2 receptor. 0.83% of 260,000 active. EP2-expressing cells, cAMP HTRF FRET, PGE2 co-stimulation. P43116. induction, % at 25 µM;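 active = compounds whose cAMP rise, as percent of the full-agonist control response, exceeds 60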;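 note: rat C6 glioma line stably carrying human EP2 under a CMV promoter; the protocol text gives 20 µM as final concentration; 100% = response of wells given 1 µM PGE2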
# MC4R antagonist: blocks human MC4R cAMP signaling | 0.48% of 360,000 active | AID 540295 | MC4R-expressing cells, MTII-stimulated cAMP, LANCE TR-FRET | inhibition, % at 6.5 µM | P32245;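 active = inhibition above its plate's cutoff, the mean of tested wells on that plate plus 3 SD, cut at about 29% in these data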;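 note: 0% = Melanotan II alone and 100% = Melanotan II plus saturating MCL0020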
#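 Test system: U2OS cells stably expressing human melanocortin 4 receptor (MC4R); also added: Melanotan II challenge; compound: 6.5 µM single dose; timing: 30-min compound preincubation, 1-h Melanotan II challenge, 1-h detection, room temperature; signal: Eu-cAMP/anti-cAMP TR-FRET, emission 671 nm; repeats: one well per compound, no replicates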
# U2OS cAMP counter: nonselective cAMP signaling inhibitor, MC4R antagonist counter-screen; AID 602193; 26% of 1,600 active; parental U2OS, forskolin cAMP, LANCE TR-FRET; shares compounds with MC4R antagonist; inhibition, % at 6.5 µM;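 active = mean inhibition over triplicates above the low-control well mean plus 3 SD, set per campaign, cut at about 13% in these data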;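 note: signal is single emission at 671 nm which falls as cellular cAMP rises; 0% = forskolin-stimulated wells and 100% = buffer without forskolin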
# MC4R cAMP antag: human MC4R cAMP antagonism confirmation. shares compounds with MC4R antagonist. MC4R-expressing cells, MTII-stimulated cAMP, TR-FRET. inhibition, % at 6.5 µM. 27% of 1,600 active. AID 602195; in the data active = inhibition above about 29%;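 note: 0% = agonist stimulated wells alone and 100% = agonist stimulated wells plus saturating reference antagonist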
# An asterisk follows results filed as active; nt = not tested or not shown.
SMILES,Exocytosis inh,MC4R ag barr,T cell HTS,EP2 antag,EP2 modulator,MC4R antagonist,U2OS cAMP counter,MC4R cAMP antag
O=C(CCNC(=O)c1ccc([N+](=O)[O-])cc1)Nc1ccc(F)c(F)c1F,2,-1,288,nt,nt,32*,1,4
O=C1C(SCCO)=C(SCCO)C(=O)c2ccccc21,97*,-4,617,43*,-60,97*,102*,143*
CCOC(=O)N1CCN(CC(O)COc2ccccc2C(C)C)CC1 (stereo not drawn),1,1,279,8,17,-4,nt,nt
COc1ccc(C2(C)NC(=O)N(CC(=O)c3cc(C)n(C4CC4)c3C)C2=O)cc1 (stereo not drawn),3,-4,352,nt,nt,4,nt,nt
Cc1ccc(OCC(O)CN2CCc3ccccc3C2)c(C)c1 (stereo not drawn),-4,-1,475,nt,nt,2,nt,nt
Cc1ccc(NC(=O)c2cc(N3C(=O)C=CC3=O)ccc2N2CCOCC2)cc1Cl,42,-1,311,94*,-59,54*,-1,41*
CCOC(=O)c1sc(=S)[nH]c1C,8,-3,nt,nt,nt,43*,10,31*
O=c1c(Cc2c(F)cccc2Cl)c(O)ccn1CCCN1CCOCC1,-4,1,382,2,-3,30*,-7,-20
CC(NC(=O)Cc1cccs1)c1ccncc1 (stereo not drawn),-2,2,335,10,18,2,nt,nt
CCOC(=O)c1cnc2ccc(OCC)cc2c1NCc1ccccc1OC,30,2,161,10,4,48*,16*,48*
CC(=O)n1cc([C@H]2C=C(C(=O)Nc3ccccc3)O[C@@H](OCc3ccc(CO)cc3)C2)c2ccccc21,1,-1,393,6,-36,31*,1,12
C=CCC[C@@H](Cc1ccc(F)cc1)C(=O)OCCNC(=O)[C@@H](CC=C)CC(=O)N[C@H](CO)Cc1ccccc1,4,-1,240,nt,nt,10,nt,nt
CC1(C)OC(=O)C(=Cc2ccc(-c3ccc(S(N)(=O)=O)cc3)o2)C(=O)O1,3,-1,369,43*,-88,39*,11,19
Cc1cccc(NC(=O)[C@H](Cc2ccccc2)NC(=O)OCc2ccccc2)c1,5,3,147,4,24,7,nt,nt
CN1C(=O)C2(Nc3ccccc3-c3nc4ccccc4n32)c2ccccc21 (stereo not drawn),1,-3,174,8,-6,4,nt,nt
COc1ccc(NS(=O)(=O)c2ccc(-n3cnnn3)cc2)cc1OC,-12,2,828,nt,nt,29*,3,-17
COCCN(CCOC)S(=O)(=O)c1ccc(C(=O)Nc2ccc(S(=O)(=O)Nc3nccc(C)n3)cc2)cc1,-1,-2,221,3,5,30*,-4,-16
COc1cccc(OC)c1C(=O)OCC(=O)NCCCc1ccccc1,18,0,424,nt,nt,-7,nt,nt
COc1ccc(C(=O)CCN2CCCCCC2)cc1,0,-2,300,7,2,40*,15*,24
COCCn1c(SC(C)C(=O)NCC2CCCO2)nc2scc(-c3ccc(F)cc3)c2c1=O (stereo not drawn),1,-2,370,nt,nt,3,nt,nt
COc1ccc(N2CCN(C(=O)Nc3ccccc3Cl)CC2)cc1,-1,2,461,10,24,37*,-1,4
c1ccc(Cn2c(CNc3nc4ccccc4n3CCN3CCCCC3)nc3ccccc32)cc1,13,-3,544,-2,28,29*,-5,28
O=C(c1ccc([N+](=O)[O-])cc1)N(Cc1ccc(Cl)cc1)N1C(=O)CCCC1=O,-1,4,204,14,2,32*,17*,32*
Nc1ccc(C(=O)NN2C(=O)[C@H](Cl)C2c2ccc(Cl)cc2)cc1 (stereo partly drawn),5,0,nt,nt,nt,37*,22*,19
CCOC(=O)c1cc([N+](=O)[O-])cc([N+](=O)[O-])c1Sc1ncnc2nc[nH]c12,22,-3,nt,nt,nt,58*,47*,47*

# Screening results: PubChem, several laboratories
